Measured values pooled from the literature.
Target: Tyrosine-protein kinase CSK (CSK, Homo sapiens, UniProt P41240)

Structure (SMILES)	assay	setting	endpoint	value
CCN(CC)CCNC(=O)c1c(C)[nH]c(/C=C2\C(=O)Nc3ccc(F)cc32)c1C	enzyme activity, inhibitor	10 µM	inhibition	10%
Cc1sc(C(=O)NC2COC2)cc1-n1cc(NC(=O)Nc2c(F)cccc2Cl)cn1	enzyme activity, inhibitor	10 µM	remaining activity	98%
O=C1NC(=O)c2cc(Nc3ccc(F)cc3)c(Nc3ccc(F)cc3)cc21	enzyme activity, inhibitor	0.5 µM	remaining activity	92%
Oc1cccc(-c2nc(N3CCOCC3)c3oc4ncccc4c3n2)c1	enzyme activity, inhibitor	10 µM	remaining activity	101%
Cc1nc(N2CC[C@@H](O)C2)ncc1-c1cc(C(F)(F)F)cc2[nH]ncc12	cell-free assay, competition with immobilised ligand	1 µM	remaining binding	100%
Cc1ccc(C(=O)NCc2ccsc2)cc1C#Cc1cn(C(C)C)c2ncnc(N)c12	enzyme activity, inhibitor	1 µM	activity vs control	26%
Cn1cc(Cl)c2c(Oc3c(F)cc(Nc4cc(Cl)nc(N)n4)cc3F)ccnc21	cell-free assay, competition with immobilised ligand	0.1 µM	remaining binding	100%
Oc1ccc(-c2nc(-c3ccncc3)c(-c3ccc(F)cc3)[nH]2)cc1	enzyme activity, inhibitor	0.5 µM	remaining activity	93.7%
CC(C)(O)[C@H]1CC[C@H](Nc2ccc3ncc(-c4cccc(C(F)(F)F)c4)n3n2)CC1	enzyme activity, inhibitor	1 µM	remaining activity	95.3%
CC/C(=N\NC(=O)NCc1cccc(O)c1)c1ccc(O)c(C)c1O	enzyme activity, inhibitor	0.1 µM	inhibition	-4.9%
Cc1ccc(Nc2nccc(N(C)c3ccc4c(C)n(C)nc4c3)n2)cc1S(N)(=O)=O	enzyme activity, inhibitor	10 µM	inhibition	24%
Cn1nc(C(=O)NCc2ccc(C(=O)O)cc2)cc1-c1ccc2[nH]ccc2c1	cell-free assay, competition with immobilised ligand	0.1 µM	remaining binding	94%
CS(=O)(=O)Nc1cccc(-c2csc(NC(=O)CSc3nc4nccnc4c(=O)n3CCc3ccccc3)n2)c1	enzyme activity, inhibitor	10 µM	inhibition	4%
Cc1c[nH]c2nccc(Oc3c(F)cc(Nc4cc(Cl)nc(N)n4)cc3F)c12	cell-free assay, competition with immobilised ligand	0.1 µM	remaining binding	87%
CN(c1ncccc1CNc1nc(Nc2ccc3c(c2)CC(=O)N3)ncc1C(F)(F)F)S(C)(=O)=O	enzyme activity, inhibitor	1 µM	inhibition	29.1%
CC(=O)N1CCC(c2ccc(C(=O)NC(=N)N)cc2C(F)(F)F)CC1	cell-free assay, competition with immobilised ligand	1 µM	remaining binding	100%
CC(C)(C)c1nc(-c2cccc(NS(=O)(=O)c3c(F)cccc3F)c2F)c(-c2ccnc(N)n2)s1	enzyme activity, inhibitor, radiometric	1 µM	remaining activity	34%
CC(C)(C)C(=O)c1sc(NC2CCCCC2)nc1N	enzyme activity, inhibitor	10 µM	remaining activity	98%
